Assays:
[1] = system: L. infantum axenic amastigotes; assay: Activity against axenic amastigotes; type: cell-based; settings: Leishmania infantum, 24 h, read-out: IC50 L. infantum (AA)
Summary of the method: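 L. infantum axenic amastigotes came from parasites recently recovered from infected mouse spleen. They were kept at 37 °C, 5% CO2 in MAA with 20% iFBS, 2 mM Glutamax and 0.023 mM hemin. Cells were seeded at 1.5×10^5 per well in MAA20. Test compound was dissolved in DMSO and diluted in medium for 24 h, in triplicate. Controls were 0.5% DMSO and amphotericin B. Viability was read by resazurin fluorescence and IC50 fitted.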

[2] = system: L. amazonensis promastigotes; assay: Activity against promastigotes; type: cell-based; settings: Leishmania amazonensis, 24 h, read-out: IC50 L. amazonensis (P)
Summary of the method: (§1)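 Promastigotes of L. major MHOM/SA/85/JISH118 or L. amazonensis MHOM/BR/LTB0016 were kept at 25 °C for at most 10 passages in Schneider's with 10% FBSi, 2% human urine and 5 mM HEPES. Late-exponential cells were seeded at 3×10^6 cells/mL. They were treated 24 h with test compound (DMSO stock diluted in Schneider's), in triplicate. Controls were 0.5% DMSO and amphotericin B. Resazurin read-out; IC50 fitted.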

[3] = Cytotoxicity in mammalian cells; type: cell-based, BALB/c mice; settings: BALB/c, mouse, bone marrow-derived macrophages (BMDM)
Summary of the method: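 Bone-marrow cells from BALB/c mice were differentiated for 7 days at 37 °C, 5% CO2. The medium was DMEM with 10% FBSi, 1% NEAA and 10% L929-conditioned medium. The resulting macrophages were exposed to test compound at up to 40 μM for 24 h. Viability was measured by resazurin assay. CC50 was calculated from percent viability relative to untreated control.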

[4] = system: L. infantum promastigotes; assay: Activity against promastigotes; type: cell-based; settings: Leishmania infantum, 24 h, read-out: IC50 L. infantum (P)
Summary of the method: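 L. infantum MHOM/MA/67/ITMAP263 promastigotes were grown at 25 °C for at most 10 passages in RPMI with 10% FBSi and 5 mM HEPES, pH 7.4. Late-exponential cells were seeded at 3×10^6 cells/mL and exposed for 24 h to test compound (DMSO stock diluted in RPMI), in triplicate. Controls were 0.5% DMSO and amphotericin B. Resazurin fluorescence gave viability and IC50 was fitted.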

L. major promastigotes = assay: Activity against promastigotes; type: cell-based; settings: Leishmania major, 24 h, read-out: IC50 L. major (P)
Summary of the method: as §1

[5] = system: L. infantum intracellular amastigotes; assay: IC50 against Leishmania intracellular amastigotes in infected macrophages; type: cell-based, Leishmania infantum; settings: CC50 BMDM versus IC50 intracellular amastigotes
Summary of the method: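 Ratio of BMDM CC50 (resazurin, 24 h) to intracellular IC50. For IC50, BALB/c BMDM were infected 3 h with stationary-phase L. infantum promastigotes (10:1), then washed. After 24 h, test compound in DMEM was added for 24 h, with 0.5% DMSO and amphotericin B controls. Cells were fixed, DAPI/CellMask stained and imaged automatically. IC50 was derived from percent infected macrophages.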

IC50 [1]	IC50 [2]	IC50 [4]	IC50 (L. major promastigotes)	Compound	CC50 at 24 h [3]	selectivity index [5]
0.4 ± 0.3 µM	0.2 ± 0.06 µM	0.18 ± 0.09 µM	0.17 ± 0.08 µM	C[C@@H]1[C@H](O)[C@@H](C)/C=C/C=C/C=C/C=C/C=C/C=C/C=C/[C@H](O[C@@H]2O[C@H](C)[C@@H](O)[C@H](N)[C@@H]2O)C[C@@H]2O[C@](O)(C[C@@H](O)C[C@@H](O)[C@H](O)CC[C@@H](O)C[C@@H](O)CC(=O)O[C@H]1C)C[C@H](O)[C@H]2C(=O)O [Amphotericin B, reference compound]	4.37 ± 0.97 µM	
	10 to 20 µM		> 20 µM	CC1(C)CC(=O)c2cc(CNC(=O)C/C=C/c3ccccc3)ccc2N1 [Compound 14e, (E)-N-((2,2-dimethyl-4-oxo-1,2,3,4-tetrahydroquinolin-6-yl)methyl)-4-phenylbut-3-enamide]	> 40 µM	
	> 20 µM	> 20 µM	> 20 µM	C/C=C(\CO)C(=O)NCc1ccc2c(c1)C(=O)CC(C)(C)N2 [Compound 14g, (E)-N-((2,2-dimethyl-4-oxo-1,2,3,4-tetrahydroquinolin-6-yl)methyl)-2-(hydroxymethyl)but-2-enamide]		
	> 20 µM	> 20 µM	> 20 µM	C/C=C(\C)C(=O)NCc1ccc2c(c1)C(=O)CC(C)(C)N2 [Compound 14c, (E)-N-((2,2-dimethyl-4-oxo-1,2,3,4-tetrahydroquinolin-6-yl)methyl)-2-methylbut-2-enamide]	> 40 µM	
	> 20 µM	> 20 µM	> 20 µM	C/C=C(\CO)C(=O)NCc1ccc2c(c1)C(=O)CC(C)(C)O2 [Compound 13a, (E)-N-((2,2-dimethyl-4-oxochroman-6-yl)methyl)-2-(hydroxymethyl)but-2-enamide]		
	> 20 µM	> 20 µM	> 20 µM	CC1(C)CC(=O)c2cc(CNC(=O)/C=C/c3cccs3)ccc2N1 [Compound 14f, (E)-N-((2,2-dimethyl-4-oxo-1,2,3,4-tetrahydroquinolin-6-yl)methyl)-3-(thiophen-2-yl)acrylamide]	> 40 µM	
	> 20 µM	> 20 µM	> 20 µM	Cc1ccc(Cc2ccc3c(c2)C(=O)CC(C)(C)O3)cc1 [Compound 21, 2,2-dimethyl-6-(4-methylbenzyl)chroman-4-one]		
25.3 ± 2.1 µM				CCCCCCCCNCc1ccc2c(c1)C(=O)CC(C)(C)O2 [Compound 13c, 2,2-dimethyl-6-((octylamino)methyl)chroman-4-one]	40.2 ± 5.7 µM	1.6
	> 20 µM	> 20 µM	> 20 µM	CC(C)=CC(=O)NCc1ccc2c(c1)C(=O)CC(C)(C)N2 [Compound 14d, N-((2,2-dimethyl-4-oxo-1,2,3,4-tetrahydroquinolin-6-yl)methyl)-3-methylbut-2-enamide]	> 40 µM	
	> 20 µM	> 20 µM	> 20 µM	C/C=C(\CO)C(=O)OCc1ccc2c(c1)C(=O)CC(C)(C)O2 [Compound 12a, (2,2-dimethyl-4-oxochroman-6-yl)methyl (E)-2-(hydroxymethyl)but-2-enoate]		
	> 20 µM	> 20 µM	> 20 µM	C/C=C/C(=O)NCc1ccc2c(c1)C(=O)CC(C)(C)N2 [Compound 14b, (E)-N-((2,2-dimethyl-4-oxo-1,2,3,4-tetrahydroquinolin-6-yl)methyl)but-2-enamide]	> 40 µM	

Source: publication PMC7096758 (Heliyon, 2020)
